# Compound activity as filed in PubChem BioAssay.
# RGS4 block – RGS4 inhibitors, primary screen, cell-based, HEK293 M3R inducible RGS4, calcium flux | Fluo-4 calcium flux; stronger effect = higher value; triggered by carbachol at its EC20 | B-score at 10 µM | actives 0.45% (n = 310,000) | AID 463165, 2010;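 active means B-score, a plate-corrected calcium signal, over three deviations above library mean, with baseline fluorescence within five deviations of library mean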;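 further: RGS4 expression induced by doxycycline in cells with stable M3 receptor; B-score is computed from the integrated fluorescence ratio over baseline after carbachol; higher B-score means a larger calcium signal and so more RGS4 inhibition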
# PHOSPHO1 inh – PubChem AID 1565 | recombinant PHOSPHO1, absorbance phosphatase assay | inhibition, % at 13.3 µM | actives 1.1% (n = 290,000); in the data active means inhibition above about 60%
# Target sequence (Q8TCT1 whole entry, looked up): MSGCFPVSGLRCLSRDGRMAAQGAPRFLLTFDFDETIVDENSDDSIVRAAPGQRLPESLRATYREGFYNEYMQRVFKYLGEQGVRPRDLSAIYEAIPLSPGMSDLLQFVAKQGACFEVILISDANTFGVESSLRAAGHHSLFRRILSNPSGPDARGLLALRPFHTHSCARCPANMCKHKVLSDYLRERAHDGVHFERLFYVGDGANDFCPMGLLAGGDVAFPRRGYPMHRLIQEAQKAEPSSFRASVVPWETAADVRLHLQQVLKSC
# RGS4 pot – RGS4 potentiators or activators, primary screen, cell-based, HEK293 M3R inducible RGS4, calcium flux. actives 0.92% (n = 310,000). carbachol calcium flux Fluo4; stronger effect = lower value. AID 463111, 2010. B-score at 10 µM;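 active means B-score of the integrated calcium signal more than 4 SD below the library mean, with starting fluorescence not abnormally high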;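 further: negative B-score means reduced calcium response which marks RGS4 activation or potentiation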
#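 System – HEK293 FlpIn-TREx cells, stable M3R, doxycycline-inducible RGS4 · Reagent – ECmax carbachol challenge · Times – compound preincubation 20 min at room temperature before agonist · Technique – Fluo4 fluorescence kinetic imaging of calcium · Measure – B score of integrated Fluo4 ratio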
# MrgX1 PAM – positive allosteric modulators of MrgX1, primary screen, HEK293 cells, Fluo-4 calcium flux; actives 0.63% (n = 310,000); Mas-related G-protein coupled receptor member X1 (Homo sapiens), Q96LB2; FDSS; stronger effect = higher value; B-score at 10 µM;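 active means plate-corrected calcium response at least 3 library SD above typical, normal starting fluorescence, not activating the receptor alone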;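 further: compound read alongside a low EC10 to EC30 dose of BAM8-22 agonist; peak minus trough fluorescence over baseline measured at the second addition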
# Target sequence (Q96LB2 whole entry, looked up): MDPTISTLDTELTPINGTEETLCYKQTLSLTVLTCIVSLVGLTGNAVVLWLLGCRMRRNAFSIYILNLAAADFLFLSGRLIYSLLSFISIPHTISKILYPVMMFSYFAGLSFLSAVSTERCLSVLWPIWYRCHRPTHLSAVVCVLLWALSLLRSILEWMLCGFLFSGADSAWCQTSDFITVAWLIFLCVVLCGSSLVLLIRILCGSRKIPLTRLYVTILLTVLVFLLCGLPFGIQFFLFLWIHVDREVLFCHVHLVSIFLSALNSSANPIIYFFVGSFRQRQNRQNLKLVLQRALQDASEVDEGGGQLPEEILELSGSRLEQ
# MrgX1 ag – agonists of human MrgX1 receptor, primary screen, HEK293 cells, Fluo-4 calcium flux. Mas-related G-protein coupled receptor member X1 (Homo sapiens), Q96LB2. Fluo-4 calcium fluorescence, agonist mode; stronger effect = higher value. B-score at 10 µM. actives 0.44% (n = 310,000). AID 588627, 2011;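 active means calcium response B-score plate-corrected fluorescence ratio at least 3 library SD, with starting fluorescence B-score inside 5 SD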
#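 Material: MrgX1-expressing HEK293 cells / Dosing: compound as first of three additions / Incubation: overnight seeding, then 1 h dark dye loading / Signal: Fluo-4 NW calcium fluorescence / Evaluation: B-scored fluorescence response ratio / Benchmarks: positive and negative control wells on each plate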
# MrgX1 antag – antagonists of human MrgX1 receptor, primary screen, HEK293 cells, Fluo-4 calcium flux; BAM8-22 antagonism; stronger effect = lower value; actives 1.3% (n = 310,000); B-score at 10 µM; Mas-related G-protein coupled receptor member X1 (Homo sapiens), Q96LB2;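 active means calcium-response B-score plate-corrected more than 3 library SD below zero, starting fluorescence within 5 deviations, no agonist response on first addition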;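 further: peak minus trough fluorescence over baseline after final BAM8-22 challenge near maximal dose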
# MrgX1 allo conf – MrgX1 positive allosteric modulators, duplicate retest, confirmation, HEK293 cells, Fluo-4 calcium flux | shares compounds with MrgX1 PAM | Fluo-4 calcium fluorescence, FDSS | activation (ratio percentage), % at 10 µM | actives 13% (n = 1,200) | AID 602413, 2012;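 active means ratio at least 3 SD above the weak peptide control, stable starting fluorescence, no direct agonism earlier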;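 further: compound followed by low BAM8-22 agonist challenge near EC20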
# HEK293 Ca flux – nonspecific calcium signal in parental HEK293, confirmation, counter-screen for MrgX1 antagonist project, parental HEK293 cells, Fluo-4 calcium flux | shares compounds with MrgX1 antag | Fluo-4 calcium fluorescence, FDSS | fluorescence ratio F(max-min)/F0 at 10 µM | actives 2% (n = 4,000) | AID 624111, 2012;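 active means duplicate-averaged calcium fluorescence ratio at least three times the standard deviation of buffer wells, a nonspecific response in parental cells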
# HEK293 Ca counter – calcium response in parental HEK293 cells, primary screen, counter-screen for MrgX1 allosteric activator project, cell-based, Fluo-4 calcium flux, duplicate; shares compounds with MrgX1 antag; Fluo-4 fluorescence ratio; stronger effect = higher value; fluorescence ratio F(max-min)/F0 at 10 µM; actives 0.4% (n = 4,000); AID 624114, 2012;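 active means calcium fluorescence ratio, averaged over duplicates, at least 3 SD of the buffer-well ratio, meaning a nonspecific response in receptor-free cells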;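 further: untransfected parental HEK293 lacking MrgX1 used as counterscreen for MrgX1 allosteric activators; fluorescence change taken during the second addition on a kinetic imager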
# HEK293 Ca cntr2 – calcium response in parental HEK293 cells, primary screen, counter-screen for MrgX1 agonist project, cell-based, Fluo-4 calcium flux, duplicate, agonist mode; shares compounds with MrgX1 antag; actives 8.7% (n = 4,000); fluorescence ratio F(max-min)/F0 at 10 µM; Fluo-4 calcium fluorescence (FDSS); stronger effect = higher value;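 active means calcium fluorescence ratio at least three times the spread of buffer wells, meaning a non-specific response in parental cells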
# Starred values were filed as active, the others as inactive; i = inactive; . = not tested or not shown. Shown are actives, neighbours in structure and some others; about 4.5% of the full set was active somewhere.
SMILES,RGS4 block,PHOSPHO1 inh,RGS4 pot,MrgX1 PAM,MrgX1 ag,MrgX1 antag,MrgX1 allo conf,HEK293 Ca flux,HEK293 Ca counter,HEK293 Ca cntr2
O=S(=O)(Nc1ncnc2c1oc1ccccc12)c1ccc(Cl)s1,i,9,i,19*,i,i,i,i,i,i
CCOc1ccccc1NC(=O)c1ccccc1NS(C)(=O)=O,i,27,i,23*,i,i,79%*,i,i,i
COc1cccc(/C=C/C(=O)Nc2ccc(OC)nc2)c1,i,2,i,i,i,i,.,.,.,.
N#CC1=C(N)Oc2c(ccc3ccccc23)C1c1ccsc1 (stereo not drawn),i,3,i,14*,i,i,i,i,i,i
CC(C)N(Cc1nc(-c2ccc3c(c2)OCO3)no1)Cc1nccn1C,i,37,i,i,i,i,.,.,.,.
Cc1ccc(CCC(=O)Nc2ccccc2C(=O)O)o1,i,44,i,i,i,i,.,.,.,.
O=c1c2ccccc2nc(/C=C/c2ccccc2)n1CCCO,i,38,i,11*,i,i,i,i,i,i
COc1ccc(N(CC(=O)NCc2cccnc2)S(=O)(=O)c2ccccc2)c(OC)c1,i,.,i,i,i,i,.,.,.,.
O=C(Nc1ccccc1F)Oc1cccc(OC(=O)Nc2ccccc2F)c1,i,16,i,7.5*,i,i,i,i,i,i
CCOC(=O)Cc1csc(NC(=O)CSc2nc3cccnc3n2CC)n1,i,28,i,7.3*,i,i,i,i,i,i
Cc1cccc(OCC(=O)Nc2ccccc2N2CCCC2)c1C,i,.,i,26*,i,i,25%*,i,i,i
CCc1[nH]c(=O)[nH]c1C(C)S(=O)(=O)c1ccc(C)cc1 (stereo not drawn),i,24,i,i,i,i,.,.,.,.
O=C(CSc1nc2ccccc2o1)N1c2ccccc2Sc2ccc(C(F)(F)F)cc21,i,-21,i,i,i,i,.,.,.,.
O=C(/C=C/c1ccc(OCc2cccc(Cl)c2)cc1)N1CCOCC1,i,24,i,i,i,i,.,.,.,.
CC(=O)Nc1ccc(NC(=O)c2ccccc2CCc2ccccc2)cc1,i,42,i,15*,i,i,i,i,i,i
CC(=O)N(CCc1ccccc1)Cc1cc2ccc(C)c(C)c2[nH]c1=O,i,25,i,8.6*,i,i,2.4%*,i,i,i
O=C(NCC1CCCO1)c1cc2ccccc2o1 (stereo not drawn),i,23,i,i,i,i,.,.,.,.
C=CCOc1ccc(CNn2c(C)n[nH]c2=S)cc1OC,i,-105,i,i,i,i,.,.,.,.
Cc1ccc(C(F)(F)F)cc1NC(N)=S,i,57,i,7.2*,i,i,i,i,i,i
N#Cc1c(-c2ccccc2)cc(-c2ccccc2)nc1SCC(=O)NCC(=O)O,i,-1,i,19*,i,i,i,i,i,i
O=C(N[C@@H](Cc1c[nH]c2ccccc12)C(=O)O)c1ccccc1Cl,i,-30,i,17*,i,i,i,i,i,i
O=C(C1CCN(C2CCN(Cc3ccsc3)CC2)CC1)N1CCOCC1,i,-10,i,i,i,i,.,.,.,.
COc1c(Cl)cccc1-c1cn2ccc(C)cc2n1,i,-7,i,15*,i,i,i,i,i,i
COc1cc(C2NC(=O)NC(C)=C2[N+](=O)[O-])cc(OC)c1OC (stereo not drawn),i,13,i,i,i,i,.,.,.,.
Nc1nc2ccccc2n1CCOc1ccc(Cl)cc1,i,15,i,6.6*,i,i,i,i,i,i
SMILES,RGS4 block,PHOSPHO1 inh,RGS4 pot,MrgX1 PAM,MrgX1 ag,MrgX1 antag,MrgX1 allo conf,HEK293 Ca flux,HEK293 Ca counter,HEK293 Ca cntr2
CCOC(=O)N1CCC(NS(=O)(=O)c2ccc(C)cc2)CC1,i,-14,i,8.2*,i,i,i,i,i,i
COc1cccc(CNc2ccc(Br)cn2)c1O,i,59,i,12*,i,i,i,i,i,i
CCN(CC)S(=O)(=O)c1ccc2nc(SC)sc2c1,i,-1,i,13*,i,i,i,i,i,i
CCOC(=O)c1cc(S(=O)(=O)NCc2ccco2)cn1C,i,14,i,i,i,i,.,.,.,.
CSc1cccc(NC(=O)C2CCCN(S(=O)(=O)c3cccs3)C2)c1 (stereo not drawn),i,36,i,i,i,i,.,.,.,.
O=C(CNC(=O)Cc1ccccc1)NCC(=O)OCC(=O)c1ccc(F)cc1,i,48,i,i,i,i,.,.,.,.
CC(Oc1ccc(F)cc1)C(=O)Nc1ccccc1N1CCCCC1 (stereo not drawn),i,56,i,12*,i,i,i,i,i,i
CC(C)c1ccc(NC(=O)CSc2n[nH]c(=O)n2-c2cccnc2)cc1,i,-26,i,i,i,i,.,.,.,.
O=C1CCC2=C(CCCC2=O)N1,i,12,i,10*,i,i,i,i,i,i
